The source of these data is ChEMBL document CHEMBL1125823, “2-Phenylindole-linked [2-(aminoalkyl)pyridine]dichloroplatinum(II): complexes with a selective action on estrogen receptor positive mammary tumors” (1991).

For experiment [1], the system named is MCF7. Briefly: Effect on [3H]thymidine incorporation into estrogen receptor positive MCF-7 human breast cancer cells at 5x10E-6M (control = 7.7+/-0.8). It is filed as functional. The method, boiled down:
(§1)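 MCF-7 cells in improved MEM with glutamine, gentamycin and 5% newborn calf serum, switched to charcoal-treated serum two weeks ahead; phenol red present; 37 °C, 5% CO2. About 2×10^4 cells plated per well; compound in 0.1% DMF added 2 days later, renewed on day 4; labelled 3 days later with 1 μCi [3H]thymidine per well for 2 h; cpm/dish, mean of six dishes ± SD.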
In general terms: Dividing cells build labelled thymidine or BrdU into new DNA.

The test system of experiment [2] is MCF7. Kind of experiment: Effect on Estrogen receptor positive MCF-7 human breast cancer cell proliferation at 1x10E-6M (control = 22.3+/-3.3). It is filed as functional. The method, boiled down:
(§2)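 MCF-7 cells were kept in MEM with 5% charcoal-treated newborn calf serum and phenol red for 2 weeks, then about 2×10^4 cells were plated per well. Compounds in 0.1% DMF were added 2 days later and renewed on day 4; DMF alone served as control. Coulter cell counts were taken on day 5; mean of six dishes ± SD; % T/C.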

For experiment [3], the system named is MCF7. Kind of experiment: Effect on Estrogen receptor positive MCF-7 human breast cancer cell proliferation at 5x10E-6M (control = 22.3+/-3.3). It is filed as functional. Put shortly:
as §2

The test system of experiment [4] is MCF7. Kind of experiment: Effect on [3H]thymidine incorporation into estrogen receptor positive MCF-7 human breast cancer cells at 1x10E-6M (control = 7.7+/-0.8). It is filed as functional. The method, boiled down:
(§3)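 MCF-7 cells were grown in MEM with charcoal-treated 5% newborn calf serum and phenol red, then treated with compounds in 0.1% DMF (renewed on day 4) alongside DMF controls. They were labeled 3 days later with 1 µCi [³H]thymidine per well for 2 h, and incorporated radioactivity per dish was measured; mean of six dishes ± SD; % T/C.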

In experiment [5] the target is T1, Estrogen receptor (Mus musculus) (UniProt O08537+P19785). Briefly: Percent inhibition of estrone stimulated uterotrophic effect in mice at 150 ug. The experiment is classed as functional. Put shortly: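 Immature mice given test compound per animal sc on three consecutive days together with 0.4 μg estrone/animal/day. Killed 24 h after last injection; uteri fixed in Bouin, dried 100 °C 24 h and weighed. Inhibition = 100 − [(W_S,T − W_V)/(W_S − W_V) × 100] using relative uterus weights; 6-10 animals; Wilcoxon-Mann-Whitney U test.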
T1 sequence (O08537 whole entry, looked up): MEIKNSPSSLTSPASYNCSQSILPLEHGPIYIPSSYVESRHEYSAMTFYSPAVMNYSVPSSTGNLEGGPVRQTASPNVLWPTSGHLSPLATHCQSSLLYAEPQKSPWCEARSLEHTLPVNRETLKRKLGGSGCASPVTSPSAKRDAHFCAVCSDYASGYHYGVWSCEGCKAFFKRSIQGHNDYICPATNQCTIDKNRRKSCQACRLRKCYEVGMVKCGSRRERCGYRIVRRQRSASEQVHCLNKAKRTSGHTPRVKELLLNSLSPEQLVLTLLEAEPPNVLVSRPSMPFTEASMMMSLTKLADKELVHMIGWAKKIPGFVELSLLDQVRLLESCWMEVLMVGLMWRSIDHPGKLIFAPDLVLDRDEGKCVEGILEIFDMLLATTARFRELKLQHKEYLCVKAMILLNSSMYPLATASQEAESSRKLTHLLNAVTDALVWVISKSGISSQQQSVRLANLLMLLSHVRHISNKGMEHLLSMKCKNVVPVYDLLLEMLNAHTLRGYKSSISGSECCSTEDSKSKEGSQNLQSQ
T1 sequence (P19785 whole entry, looked up): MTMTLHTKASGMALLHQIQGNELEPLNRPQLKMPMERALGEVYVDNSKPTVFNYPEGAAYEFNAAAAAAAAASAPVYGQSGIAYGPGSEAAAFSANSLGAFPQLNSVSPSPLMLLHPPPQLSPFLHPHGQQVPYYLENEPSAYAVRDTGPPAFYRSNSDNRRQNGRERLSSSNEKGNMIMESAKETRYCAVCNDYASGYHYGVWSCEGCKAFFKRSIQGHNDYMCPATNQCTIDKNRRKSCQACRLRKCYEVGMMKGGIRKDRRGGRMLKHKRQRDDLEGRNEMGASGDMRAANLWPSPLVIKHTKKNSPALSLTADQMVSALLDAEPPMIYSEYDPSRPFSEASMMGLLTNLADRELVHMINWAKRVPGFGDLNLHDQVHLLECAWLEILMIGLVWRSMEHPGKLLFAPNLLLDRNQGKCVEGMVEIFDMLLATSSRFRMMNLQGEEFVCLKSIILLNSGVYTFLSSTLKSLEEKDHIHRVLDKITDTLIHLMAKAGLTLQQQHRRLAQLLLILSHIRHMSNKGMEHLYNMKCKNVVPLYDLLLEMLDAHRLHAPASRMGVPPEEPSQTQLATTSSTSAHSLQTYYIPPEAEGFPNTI

Experiment [6] has as its target T1, Estrogen receptor (Mus musculus). Kind of experiment: Uterotrophic effect in mice as relative uterine weight(mg) at 15 ug (control = 12.4+/-3.7). The experiment is classed as functional, tissue-based. Put shortly:
(§4)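 Immature mice dosed sc per animal on three consecutive days; vehicle controls. Killed and weighed 24 h after last injection; uteri fixed in Bouin solution 2 h, washed with alcoholic LiCl, dried at 100 °C for 24 h. Relative uterus weight = uterine dry weight (mg)/body weight (g) × 100; mean of 6-10 animals ± SD.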

In experiment [7] the test system is MCF7. Kind of experiment: Effect on Estrogen receptor positive MCF-7 human breast cancer cell proliferation at 1x10E-6M. It is filed as functional. The method, boiled down:
as §2

Experiment [8] relates to MCF7. Briefly: Effect on Estrogen receptor positive MCF-7 human breast cancer cell proliferation at 5x10E-6M. The experiment is classed as functional. Put shortly:
as §2

The species entered for experiment [9] is Mus musculus. Kind of experiment: Relative tumor weight in treated compared to control mice bearing hormone-dependent transplanted MXT mammary tumors at 12.4 mg. It is filed as functional.
The species entered for experiment [10] is Mus musculus. Kind of experiment: Relative tumor weight in treated compared to control mice bearing hormone-dependent transplanted MXT mammary tumors at 6.2 mg. The experiment is classed as functional.
The target of experiment [11] is T1, Estrogen receptor (Mus musculus). Briefly: Uterotrophic effect in mice as relative uterine weight(mg) at 150 ug (control = 12.4+/-3.7). It is filed as functional, tissue-based. Put shortly: as §4
The target is the same in experiment [12]. Kind of experiment: Anti-uterotrophic effect in hormone-dependent transplant MXT bearing mice as relative uterine weight in treated and control mice at 12.4 mg (control=100+/-30). The experiment is classed as functional.
Experiment [13] shares this target. Briefly: Anti-uterotrophic effect in hormone-dependent transplant MXT bearing mice as relative uterine weight in treated and control mice at 6.2 mg (control=100+/-30). It is filed as functional.
The species named for experiment [14] is Mus musculus. Kind of experiment: Anti-tumor activity in hormone-dependent transplant MXT mammary tumor bearing mice at 12.4 mg (control=534+/-652). The experiment is classed as functional.
Experiment [15] has as its target T1, Estrogen receptor (Mus musculus). Briefly: Anti-uterotrophic effect in mice as relative uterine weight(mg) at 15 ug. The experiment is classed as functional. Put shortly:
(§5)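 Immature mice received the compound sc per animal on three consecutive days, alone or with 0.4 µg estrone per animal per day. Uteri were taken 24 h after the last injection, Bouin-fixed, dried at 100 °C for 24 h and weighed. Relative uterus weight = dry weight (mg)/body weight (g) × 100; mean of 6-10 animals ± SD; Mann-Whitney U test.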

The target is the same in experiment [16]. Briefly: Anti-uterotrophic effect in mice as relative uterine weight(mg) at 150 ug. It is filed as functional. Put shortly:
as §5

For experiment [17], the species on record is Mus musculus. Kind of experiment: Anti-tumor activity in hormone-dependent transplant MXT mammary tumor bearing mice at 6.2 mg (control=534+/-652). It is filed as functional.
Experiment [18] relates to MCF7. Briefly: Effect on [3H]thymidine incorporation into estrogen receptor positive MCF-7 human breast cancer cells at 1x10E-6M. It is filed as functional. Put shortly:
as §3

For experiment [19], the system named is MCF7. Briefly: Effect on [3H]thymidine incorporation into estrogen receptor positive MCF-7 human breast cancer cells at 5x10E-6M. The experiment is classed as functional. Put shortly:
as §1

The species entered for experiment [20] is Mus musculus. Briefly: Relative tumor weight in treated compared to control mice bearing hormone-dependent transplanted MXT mammary tumors at 8.8mg. The experiment is classed as functional.
For experiment [21], the species on record is Mus musculus. Briefly: Anti-tumor activity in hormone-dependent transplant MXT mammary tumor bearing mice at 8.8 mg (control=388+/-269). The experiment is classed as functional.

Each structure is given as a SMILES string.

Consider `Cc1c(-c2ccc(O)cc2)n(CCCCCCNCc2ccccn2)c2ccc(O)cc12`, for which the Activity with MCF7 [1] was found to be 400; with MCF7 [4], 1000. Further, the results for the Cell no/dish in the experiment on MCF7 [2] and with MCF7 [3] were 106000 and 52000, respectively. The same compound gave an inhibition in experiment [5] of 31%. Besides, the Relative uterus weight in experiment [6] came to 27.9 mg; in experiment [11], 24.9 mg; in experiment [15], 46.6 mg; in [16] it was 36.9 mg. Moreover, the T/C in the experiment on MCF7 [7] turned out to be 48%; in the experiment with MCF7 [8] it was 23%; in the experiment filed under Mus musculus [9] it was 31%; in the experiment listed under Mus musculus [10], 71%; in [12], 137%; in [13], 119%. For the same compound, the T/C in the experiment with MCF7 [18] is 13%; with MCF7 [19], 5%. For the same compound, the Tumor weight is 169 mg in the experiment filed under Mus musculus [14] and 378 mg in the experiment filed under Mus musculus [17].

For the compound `CC/C(=C(\c1ccccc1)c1ccc(OCCN(C)C)cc1)c1ccccc1` [TAMOXIFEN], the T/C in the experiment filed under Mus musculus [20] stood at 29%. This compound also yielded a Tumor weight in the experiment filed under Mus musculus [21] of 114 mg.

Broadly, the inhibition is the percentage by which the read-out fell short of the control. The low end stands for a response near the control, the high end for a response far below the control. What is called T/C is the ratio of treated to control.
